Assay results published in ChEMBL document CHEMBL4715796, “Discovery of Chromane Containing Hepatitis C Virus (HCV) NS5A Inhibitors with Improved Potency against Resistance-Associated Variants” (J Med Chem, 2016).
Residue numbers refer to the chain shown, from its start.

What was measured:
[1] = test system: T1, Nonstructural protein 5A (Hepatitis C virus), Q5L478 [Y93H]; experiment: Inhibition of NS5A Y93H mutant in Hepatitis C virus subtype 1a infected in human HuH7 cells assessed as reduction in viral replication by luciferase reporter gene assay; type: cell-based; details: Huh-7
T1 sequence (whole entry): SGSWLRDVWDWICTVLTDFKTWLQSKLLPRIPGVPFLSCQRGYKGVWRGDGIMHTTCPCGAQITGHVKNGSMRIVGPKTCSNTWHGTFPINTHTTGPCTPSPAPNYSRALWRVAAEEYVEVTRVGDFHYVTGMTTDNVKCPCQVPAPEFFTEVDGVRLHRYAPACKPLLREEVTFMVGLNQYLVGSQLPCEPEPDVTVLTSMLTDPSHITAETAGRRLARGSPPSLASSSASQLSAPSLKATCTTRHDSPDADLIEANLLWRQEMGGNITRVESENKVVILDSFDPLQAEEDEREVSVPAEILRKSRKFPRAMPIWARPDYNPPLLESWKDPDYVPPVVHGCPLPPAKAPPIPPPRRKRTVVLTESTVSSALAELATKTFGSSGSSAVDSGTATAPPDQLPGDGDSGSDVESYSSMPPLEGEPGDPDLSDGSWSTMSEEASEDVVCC
Method in brief: (§1)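 NS5A resistance variants engineered into GT1a-H77 or GT1b-Con1 replicons. Each variant replicon is transfected transiently by electroporation into a Huh7-derived cell line. Percent inhibition is taken from the drop in luciferase signal at each compound concentration, and EC90 is calculated from these. Values are means of at least two experiments.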

[2] = test system: Huh-7; experiment: Inhibition of NS5A in Hepatitis C virus subtype 3a infected in human HuH7 cells assessed as reduction in viral replication by luciferase reporter gene assay; type: cell-based
Method in brief: (§2)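 Transient replicon assay with GT1a-H77, GT1b-Con1 or chimeric replicons, electroporated into a Huh7-derived cell line. Percent inhibition of replication, read as a drop in luciferase signal, was calculated at each concentration to give EC90. Values are means of at least two experiments.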

[3] = test system: Huh-7; experiment: Inhibition of NS5A in Hepatitis C virus subtype 2b infected in human HuH7 cells assessed as reduction in viral replication by luciferase reporter gene assay; type: cell-based; method in brief: as §2
[4] = test system: Huh-7; experiment: Inhibition of NS5A in Hepatitis C virus subtype 1b infected in human HuH7 cells assessed as reduction in viral replication by luciferase reporter gene assay; type: cell-based; method in brief: as §2
[5] = test system: Huh-7; experiment: Inhibition of NS5A in Hepatitis C virus subtype 4a infected in human HuH7 cells assessed as reduction in viral replication by luciferase reporter gene assay; type: cell-based; method in brief: as §2
[6] = test system: Huh-7; experiment: Inhibition of NS5A in Hepatitis C virus subtype 2a infected in human HuH7 cells assessed as reduction in viral replication by luciferase reporter gene assay; type: cell-based; method in brief: as §2
[7] = test system: Huh-7; experiment: Inhibition of NS5A in Hepatitis C virus subtype 1a infected in human HuH7 cells assessed as reduction in viral replication by luciferase reporter gene assay; type: cell-based; method in brief: as §2
[8] = test system: Nonstructural protein 5A (Hepatitis C virus), Q5L478 [UNDEFINED MUTATION]; experiment: Inhibition of NS5A L31V mutant in Hepatitis C virus subtype 1a infected in human HuH7 cells assessed as reduction in viral replication by luciferase reporter gene assay; type: cell-based; details: Huh-7; method in brief: as §1
[9] = Selectivity ratio of EC90 for inhibition of NS5A in Hepatitis C virus subtype 1b infected in human HuH7 cells assessed as reduction in viral to EC90 for inhibition of NS5A in Hepatitis C virus subtype 1a; type: cell-based
Method in brief: (§3)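 Fold shift calculated against the GT1a EC90, using EC90 values from the luciferase replicon assay in Huh7-derived cells.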

[10] = Selectivity ratio of EC90 for inhibition of NS5A Y93H mutant in Hepatitis C virus subtype 1a infected in human HuH7 cells assessed as reduction in viral to EC90 for inhibition of NS5A in Hepatitis C virus subtype 1a; type: cell-based
Method in brief: (§4)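 Fold shift is calculated against the GT1a EC90. The variant EC90 comes from a transient replicon assay: the NS5A variant is introduced into a GT1a-H77 or GT1b-Con1 replicon and electroporated into Huh7-derived cells. The read-out is reduced luciferase signal. EC90s are means of at least two experiments.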

[11] = Selectivity ratio of EC90 for inhibition of NS5A in Hepatitis C virus subtype 4a infected in human HuH7 cells assessed as reduction in viral to EC90 for inhibition of NS5A in Hepatitis C virus subtype 1a; type: cell-based; method in brief: as §3
[12] = Selectivity ratio of EC90 for inhibition of NS5A in Hepatitis C virus subtype 3a infected in human HuH7 cells assessed as reduction in viral to EC90 for inhibition of NS5A in Hepatitis C virus subtype 1a; type: cell-based
[13] = Selectivity ratio of EC90 for inhibition of NS5A L31V mutant in Hepatitis C virus subtype 1a infected in human HuH7 cells assessed as reduction in viral to EC90 for inhibition of NS5A in Hepatitis C virus subtype 1a; type: cell-based; method in brief: as §4
[14] = Selectivity ratio of EC90 for inhibition of NS5A in Hepatitis C virus subtype 2b infected in human HuH7 cells assessed as reduction in viral to EC90 for inhibition of NS5A in Hepatitis C virus subtype 1a; type: cell-based
[15] = Oral bioavailability in male Wistar Han rat at 10 mg/kg post overnight fasting measured upto 24 hrs by LC-MS/MS analysis; type: ADME, organism-based; details: in vivo
Method in brief: (§5)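 Overnight-fasted male Wistar Han rats or Beagle dogs, two animals per group, 24 h study. IV in 60% PEG200 (rat 2 mg/kg, dog 1 mg/kg). PO in 10% Tween (rat 10 mg/kg, dog 5 mg/kg). Blood sampled up to 24 h, plasma separated by centrifugation, and drug measured by LC/MS. MRT reported for the IV route.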

[16] = Cmax in male Wistar Han rats at 10 mg/kg, po administered post overnight fasting measured upto 24 hrs by LC-MS/MS analysis; type: ADME, organism-based; set-up: route oral, dose 10 mg/kg, time <=24; details: rat, in vivo; method in brief: as §5
[17] = Clearance in male Wistar Han rats at 2 mg/kg, iv administered post overnight fasting measured upto 24 hrs by LC-MS/MS analysis; type: ADME, organism-based; details: rat, in vivo; method in brief: as §5
[18] = AUC in male Wistar Han rats at 10 mg/kg, po administered post overnight fasting measured upto 24 hrs by LC-MS/MS analysis; type: ADME, organism-based; set-up: route oral, dose 10 mg/kg, time <=24; details: rat, in vivo; method in brief: as §5
[19] = Half-life in male Wistar Han rats at 2 mg/kg, iv administered post overnight fasting measured upto 24 hrs by LC-MS/MS analysis; type: ADME, organism-based; details: rat, in vivo; method in brief: as §5
[20] = Drug concentration in male Wistar Han rat at 10 mg/kg, po measured after 24 hrs by LC/MS analysis; type: ADME, organism-based; details: in vivo, read-out: Drug uptake; method in brief: as §5
[21] = test system: Nonstructural protein 5A (Hepatitis C virus), Q5L478 [UNDEFINED MUTATION]; experiment: Inhibition of NS5A Q30R mutant in Hepatitis C virus subtype 1a; method in brief: as §1
[22] = test system: Hepatitis C virus subtype 1a; experiment: Selectivity ratio of EC90 for inhibition of NS5A Q30D mutant in Hepatitis C virus subtype 1a to EC90 for Selectivity ratio of EC90 for inhibition of NS5A in Hepatitis C virus subtype 1a; method in brief: as §4
[23] = Selectivity ratio of EC90 for inhibition of NS5A Y93H mutant in Hepatitis C virus subtype 1b to EC90 for Selectivity ratio of EC90 for inhibition of NS5A in Hepatitis C virus subtype 1a; method in brief: as §4
[24] = test system: Hepatitis C virus subtype 1a; experiment: Selectivity ratio of EC90 for inhibition of NS5A Q30R mutant in Hepatitis C virus subtype 1a to EC90 for Selectivity ratio of EC90 for inhibition of NS5A in Hepatitis C virus subtype 1a; method in brief: as §4
[25] = test system: Hepatitis C virus subtype 1a; experiment: Inhibition of NS5A Q30D mutant in Hepatitis C virus subtype 1a; method in brief: as §1
[26] = test system: T2, Nonstructural protein 5A (Hepatitis C virus), Q5L478 [Y93N]; experiment: Inhibition of NS5A Y93N mutant in Hepatitis C virus subtype 1a; method in brief: as §1
T2 sequence (whole entry): T1 sequence (whole entry) with H93N

[27] = test system: T1, Nonstructural protein 5A (Hepatitis C virus), Q5L478 [Y93H]; experiment: Inhibition of NS5A Y93H mutant in Hepatitis C virus subtype 1b; method in brief: as §1
[28] = Selectivity ratio of EC90 for inhibition of NS5A L31V mutant in Hepatitis C virus subtype 1b to EC90 for Selectivity ratio of EC90 for inhibition of NS5A in Hepatitis C virus subtype 1a; method in brief: as §4
[29] = test system: Nonstructural protein 5A (Hepatitis C virus), Q5L478 [UNDEFINED MUTATION]; experiment: Inhibition of NS5A L31V mutant in Hepatitis C virus subtype 1b; method in brief: as §1
[30] = test system: Hepatitis C virus subtype 1a; experiment: Selectivity ratio of EC90 for inhibition of NS5A Y93N mutant in Hepatitis C virus subtype 1a to EC90 for Selectivity ratio of EC90 for inhibition of NS5A in Hepatitis C virus subtype 1a; method in brief: as §4

SMILES	EC90 [1] [nM]	EC90 [2] [nM]	EC90 [3] [nM]	EC90 [4] [nM]	EC90 [5] [nM]	EC90 [7] [nM]	EC90 [8] [nM]	Selectivity ratio [9]	Selectivity ratio [10]	Selectivity ratio [11]	Selectivity ratio [12]	Selectivity ratio [13]	Selectivity ratio [14]	bioavailability [15] [%]	Cmax [16] [nM]	clearance [17] [mL/min/kg]	AUC at 24 h [18] [µM·h]	half-life [19] [h]	concentration at 24 h [20] [nM]	also measured
COC(=O)N[C@H](C(=O)N1CCC[C@H]1c1ncc(-c2ccc3c(c2)OC(c2cccc(-c4ccccc4)c2)n2c-3cc3cc(-c4cnc([C@@H]5CCCN5C(=O)[C@@H](NC(=O)OC)C(C)C)[nH]4)ccc32)[nH]1)C(C)C (mixture of isomers)	21	0.3	3.8	0.006	0.02	0.005	1													EC90 [6]: 0.004 nM
COC(=O)N[C@H](C(=O)N1CCC[C@H]1c1ncc(-c2cc(F)c3c(c2)OC(c2ccc4c(c2)OCC[C@H]4C)n2c-3cc3cc(-c4cnc([C@@H]5CCCN5C(=O)[C@@H](NC(=O)OC)C(C)C)[nH]4)ccc32)[nH]1)C(C)C (stereo partly specified)	0.2	0.006	0.2	0.002	0.003	0.004	0.007	1	50	1	2	2	50							
COC(=O)N[C@H](C(=O)N1CCC[C@H]1c1ncc(-c2cc(F)c3c(c2)OC(c2ccc4c(c2)OC(C)(C)C4)n2c-3cc3cc(-c4cnc([C@@H]5CCCN5C(=O)[C@@H](NC(=O)OC)C(C)C)[nH]4)ccc32)[nH]1)C(C)C.O=C(O)C(F)(F)F.O=C(O)C(F)(F)F (stereo partly specified)	0.2	0.005	0.5	0.004	0.003	0.003	0.02	1	67	1	2	7	167	3	58	7	0.71	8.4	9	
COC(=O)N[C@H](C(=O)N1CCC[C@H]1c1ncc(-c2cc(F)c3c(c2)OC(c2ccc4c(c2)OCC[C@@H]4C)n2c-3cc3cc(-c4cnc([C@@H]5CCCN5C(=O)[C@@H](NC(=O)OC)C(C)C)[nH]4)ccc32)[nH]1)C(C)C (stereo partly specified)	0.2	0.01	0.2	0.002	0.003	0.004	0.01	1	50	1	3	3	50							
COC(=O)N[C@H](C(=O)N1CCC[C@H]1c1ncc(-c2cc(F)c3c(c2)OC(c2ccc4c(c2)OCCC4)n2c-3cc3cc(-c4cnc([C@@H]5CCCN5C(=O)[C@@H](NC(=O)OC)C(C)C)[nH]4)ccc32)[nH]1)C(C)C.O=C(O)C(F)(F)F.O=C(O)C(F)(F)F (stereo partly specified)														5	86	8	1.35	5.8	17	
COC(=O)N[C@H](C(=O)N1CCC[C@H]1c1ncc(-c2ccc3c(c2)OC(c2ccc(-c4ccccc4)cc2)n2c-3cc3cc(-c4cnc([C@@H]5CCCN5C(=O)[C@@H](NC(=O)OC)C(C)C)[nH]4)ccc32)[nH]1)C(C)C (mixture of isomers)	4.6	< 0.2	2.6	< 0.02	< 0.02	< 0.02	< 2													EC90 [6]: < 0.2 nM
COC(=O)N[C@H](C(=O)N1CCC[C@H]1c1ncc(-c2cc(F)c3c(c2)OC(c2ccc4c(c2)OCCC42CC2)n2c-3cc3cc(-c4cnc([C@@H]5CCCN5C(=O)[C@@H](NC(=O)OC)C(C)C)[nH]4)ccc32)[nH]1)C(C)C.O=C(O)C(F)(F)F.O=C(O)C(F)(F)F (stereo partly specified)	0.1	0.01	0.2	0.004	0.006	0.003	0.006	1	20	1	2	1	40	2	29	15	0.24	8.5	1	EC90 [21]: 0.03 nM; Selectivity ratio [22]: 400; Selectivity ratio [23]: 7; Selectivity ratio [24]: 10; EC90 [25]: 1.2 nM; EC90 [26]: 0.9 nM; EC90 [27]: 0.02 nM; Selectivity ratio [28]: 2; EC90 [29]: 0.005 nM; Selectivity ratio [30]: 300
